Active and inactive are the calls of the source. The rule behind the calls is not given here.
Legend:
[1] = Metabolic stability in human serum assessed as full length product remaining after 10 mins by HPLC; type: ADME, cell-free; details: read-out: Stability
In short: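 About 0.5 A260 units compound in 1% human serum in PBS, 37 °C; aliquot taken at 10 min, analysed by anion-exchange HPLC for percent intact full-length product.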

[2] = biological target: T1, Toll-like receptor 7 (Homo sapiens) (UniProt Q9NYK1); test: Activation of human TLR7 expressed in HEK293XL assessed as fold induction of NF-kappaB activity at 50 ug/ml after 18 hrs by reporter gene assay relative to control
T1 sequence (whole entry): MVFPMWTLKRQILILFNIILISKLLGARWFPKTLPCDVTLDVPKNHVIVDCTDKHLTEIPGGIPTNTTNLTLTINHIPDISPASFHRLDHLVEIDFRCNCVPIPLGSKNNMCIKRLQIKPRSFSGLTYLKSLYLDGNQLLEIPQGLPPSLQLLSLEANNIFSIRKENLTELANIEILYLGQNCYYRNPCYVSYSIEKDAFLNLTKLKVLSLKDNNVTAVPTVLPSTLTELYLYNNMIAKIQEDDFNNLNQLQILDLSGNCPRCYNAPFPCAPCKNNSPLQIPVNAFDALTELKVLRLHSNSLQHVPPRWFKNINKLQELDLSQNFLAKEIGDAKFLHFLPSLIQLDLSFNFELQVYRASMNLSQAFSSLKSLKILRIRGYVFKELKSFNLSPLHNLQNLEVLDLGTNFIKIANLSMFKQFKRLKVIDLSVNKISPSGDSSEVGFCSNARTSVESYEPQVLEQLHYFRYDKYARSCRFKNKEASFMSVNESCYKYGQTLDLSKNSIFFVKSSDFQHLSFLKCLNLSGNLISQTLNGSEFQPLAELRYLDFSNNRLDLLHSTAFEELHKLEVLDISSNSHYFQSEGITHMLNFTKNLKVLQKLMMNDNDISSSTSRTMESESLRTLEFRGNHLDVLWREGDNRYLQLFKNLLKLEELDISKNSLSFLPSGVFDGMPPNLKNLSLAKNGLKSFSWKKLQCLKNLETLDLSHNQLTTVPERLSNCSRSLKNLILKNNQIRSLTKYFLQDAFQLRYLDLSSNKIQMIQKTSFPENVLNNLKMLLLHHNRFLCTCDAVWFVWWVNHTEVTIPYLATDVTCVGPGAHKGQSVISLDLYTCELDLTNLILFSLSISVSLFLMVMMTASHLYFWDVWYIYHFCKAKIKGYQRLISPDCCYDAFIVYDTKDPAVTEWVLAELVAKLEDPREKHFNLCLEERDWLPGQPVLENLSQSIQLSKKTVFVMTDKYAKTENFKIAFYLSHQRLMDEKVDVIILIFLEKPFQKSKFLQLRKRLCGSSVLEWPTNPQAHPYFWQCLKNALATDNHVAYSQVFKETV
In short: (§1)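 HEK293 cells stably expressing human TLR7 or TLR8, transiently transfected with SEAP reporter plasmid; medium replaced, SIMRA compounds added, 18 h incubation. Supernatant SEAP measured by QuantiBlue; expressed as fold increase in NF-κB activity over PBS control. Tabulated data at 50 μg/mL, representative of three independent experiments.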

Homo sapiens = species: Homo sapiens; test: Ratio of human TLR7 activity to human TLR8 activity
In short: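 TLR7/TLR8 ratio computed from fold NF-κB (SEAP reporter) activation in HEK293 cells stably expressing human TLR7 versus TLR8, compounds at 50 μg/mL, 18 h exposure; representative of three independent experiments.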

[3] = biological target: T2, Toll-like receptor 8 (Homo sapiens) (UniProt Q9NR97); test: Activation of human TLR8 expressed in HEK293XL assessed as fold induction of NF-kappaB activity at 50 ug/ml after 18 hrs by reporter gene assay relative to control; in short: as §1
T2 sequence (whole entry): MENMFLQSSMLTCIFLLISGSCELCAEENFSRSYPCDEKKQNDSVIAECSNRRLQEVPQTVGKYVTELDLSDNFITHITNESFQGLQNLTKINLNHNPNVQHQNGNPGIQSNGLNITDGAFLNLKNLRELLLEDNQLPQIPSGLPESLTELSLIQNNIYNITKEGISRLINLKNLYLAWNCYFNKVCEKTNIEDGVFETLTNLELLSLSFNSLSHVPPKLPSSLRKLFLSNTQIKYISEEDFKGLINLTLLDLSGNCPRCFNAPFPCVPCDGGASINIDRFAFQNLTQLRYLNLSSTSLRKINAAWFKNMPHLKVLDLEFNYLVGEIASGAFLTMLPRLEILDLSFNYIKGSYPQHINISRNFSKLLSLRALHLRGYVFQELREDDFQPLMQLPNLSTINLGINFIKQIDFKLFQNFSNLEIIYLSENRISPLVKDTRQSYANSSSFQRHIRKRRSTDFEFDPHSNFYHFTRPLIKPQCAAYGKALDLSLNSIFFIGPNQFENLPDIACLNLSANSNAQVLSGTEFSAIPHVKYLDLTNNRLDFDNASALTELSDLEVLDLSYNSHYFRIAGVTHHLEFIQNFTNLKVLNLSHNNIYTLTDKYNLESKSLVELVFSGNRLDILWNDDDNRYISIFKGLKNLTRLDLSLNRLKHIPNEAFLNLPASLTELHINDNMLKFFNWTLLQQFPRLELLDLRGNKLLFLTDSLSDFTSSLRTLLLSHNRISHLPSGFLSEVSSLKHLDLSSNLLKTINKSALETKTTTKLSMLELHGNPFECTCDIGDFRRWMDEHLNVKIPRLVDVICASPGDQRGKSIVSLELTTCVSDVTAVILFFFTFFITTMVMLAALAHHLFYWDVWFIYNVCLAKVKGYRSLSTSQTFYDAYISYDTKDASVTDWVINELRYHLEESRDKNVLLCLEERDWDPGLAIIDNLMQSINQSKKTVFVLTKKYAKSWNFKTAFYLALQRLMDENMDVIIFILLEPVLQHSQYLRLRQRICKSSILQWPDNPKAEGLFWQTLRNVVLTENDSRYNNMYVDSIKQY

Splenocyte [4] = test: Immunomodulatory activity in C57BL/6 mouse splenocytes bearing TLR7 receptor assessed as IL12 release at 100 ug/ml after 24 hrs by ELISA; type: functional, cell-based
In short: (§2)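 C57BL/6 splenocytes in RPMI 1640 with 10% FBS, penicillin/streptomycin, 2 mM L-glutamine, plated at 5 × 10^6 cells/mL; compounds in PBS added, 37 °C for 24 h. Supernatant IL-12 and IL-6 by ELISA; representative of three independent experiments.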

Splenocyte [5] = test: Immunomodulatory activity in C57BL/6 mouse splenocytes bearing TLR7 receptor assessed as IL6 release at 100 ug/ml after 24 hrs by ELISA; type: functional, cell-based; in short: as §2
PBMC = test: Immunomodulatory activity in human PBMC assessed as induction of TNFalpha at 100 ug/ml after 24 hrs; type: functional, cell-based
In short: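 Human PBMCs plated at 5 × 10^6 cells/mL; compounds dissolved in PBS added at various concentrations, 37 °C for 24 h. Supernatant cytokines/chemokines quantified with human Luminex multiplex kit.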

| remaining at 10 min [1] [%] | fold change (FC) [2] | Ratio (Homo sapiens) | fold change (FC) [3] | Activity (Splenocyte [4]) | Activity (Splenocyte [5]) | SMILES | Activity (PBMC) [pg/mL] |
| --- | --- | --- | --- | --- | --- | --- | --- |
| 77 | 29.5 | 29.5 | 1 | Active | Active | Nc1ccn([C@@H]2O[C@H](COP(=O)(S)O[C@H]3[C@@H](O)[C@H](n4cnc5c(N)ncnc54)O[C@@H]3COP(=O)(S)O[C@H]3[C@@H](O)[C@H](n4cnc5c(N)ncnc54)O[C@@H]3CO)[C@@H](OP(=O)(S)OC[C@H]3O[C@@H](n4ccc(=O)[nH]c4=O)[C@H](O)[C@@H]3OP(=O)(S)OC[C@H]3O[C@@H](n4ccc5c(=O)[nH]c(N)nc54)[C@H](O)[C@@H]3OP(=O)(S)OC[C@H]3O[C@@H](n4cnc5c(N)ncnc54)[C@H](O)[C@@H]3OP(=O)(S)OC[C@H]3O[C@@H](n4cnc5c(N)ncnc54)[C@H](O)[C@@H]3OP(=O)(S)OC[C@H]3O[C@@H](n4ccc5c(=O)[nH]c(N)nc54)[C@H](O)[C@@H]3OP(=O)(S)OC[C@H]3O[C@@H](n4ccc(N)nc4=O)[C@H](O)[C@@H]3OP(=O)(S)OC[C@H]3O[C@@H](n4ccc(=O)[nH]c4=O)[C@H](O)[C@@H]3OP(=O)(S)OC[C@H]3O[C@@H](n4ccc(=O)[nH]c4=O)[C@H](O)[C@@H]3OP(=O)(S)OCC(O)COP(=O)(S)O[C@H]3[C@@H](O)[C@H](n4ccc(=O)[nH]c4=O)O[C@@H]3COP(=O)(S)O[C@H]3[C@@H](O)[C@H](n4ccc(=O)[nH]c4=O)O[C@@H]3COP(=O)(S)O[C@H]3[C@@H](O)[C@H](n4ccc(N)nc4=O)O[C@@H]3COP(=O)(S)O[C@H]3[C@@H](O)[C@H](n4ccc5c(=O)[nH]c(N)nc54)O[C@@H]3COP(=O)(S)O[C@H]3[C@@H](O)[C@H](n4cnc5c(N)ncnc54)O[C@@H]3COP(=O)(S)O[C@H]3[C@@H](O)[C@H](n4cnc5c(N)ncnc54)O[C@@H]3COP(=O)(S)O[C@H]3[C@@H](O)[C@H](n4ccc5c(=O)[nH]c(N)nc54)O[C@@H]3COP(=O)(S)O[C@H]3[C@@H](O)[C@H](n4ccc(=O)[nH]c4=O)O[C@@H]3COP(=O)(S)O[C@H]3[C@@H](O)[C@H](n4ccc(N)nc4=O)O[C@@H]3COP(=O)(S)O[C@H]3[C@@H](O)[C@H](n4cnc5c(N)ncnc54)O[C@@H]3COP(=O)(S)O[C@H]3[C@@H](O)[C@H](n4cnc5c(N)ncnc54)O[C@@H]3CO)[C@H]2O)c(=O)n1 (some centres undefined) | 7.5 |
| 75 | 30 | 50 | 0.6 | Active | Active | Nc1ccn([C@@H]2O[C@H](CO)[C@@H](OP(=O)(S)OC[C@H]3O[C@@H](n4ccc(=O)[nH]c4=O)[C@H](O)[C@@H]3OP(=O)(S)OC[C@H]3O[C@@H](n4ccc5c(=O)[nH]c(N)nc54)[C@H](O)[C@@H]3OP(=O)(S)OC[C@H]3O[C@@H](n4cnc5c(N)ncnc54)[C@H](O)[C@@H]3OP(=O)(S)OC[C@H]3O[C@@H](n4ccc(N)nc4=O)[C@H](O)[C@@H]3OP(=O)(S)OC[C@H]3O[C@@H](n4ccc5c(=O)[nH]c(N)nc54)[C@H](O)[C@@H]3OP(=O)(S)OC[C@H]3O[C@@H](n4cnc5c(N)ncnc54)[C@H](O)[C@@H]3OP(=O)(S)OC[C@H]3O[C@@H](n4ccc5c(=O)[nH]c(N)nc54)[C@H](O)[C@@H]3OP(=O)(S)OC[C@H]3O[C@@H](n4ccc(N)nc4=O)[C@H](O)[C@@H]3OP(=O)(S)OC[C@H]3O[C@@H](n4ccc(=O)[nH]c4=O)[C@H](O)[C@@H]3OP(=O)(S)OC[C@H]3O[C@@H](n4ccc(=O)[nH]c4=O)[C@H](O)[C@@H]3OP(=O)(S)OCC(O)COP(=O)(S)O[C@H]3[C@@H](O)[C@H](n4ccc(=O)[nH]c4=O)O[C@@H]3COP(=O)(S)O[C@H]3[C@@H](O)[C@H](n4ccc(=O)[nH]c4=O)O[C@@H]3COP(=O)(S)O[C@H]3[C@@H](O)[C@H](n4ccc(N)nc4=O)O[C@@H]3COP(=O)(S)O[C@H]3[C@@H](O)[C@H](n4ccc5c(=O)[nH]c(N)nc54)O[C@@H]3COP(=O)(S)O[C@H]3[C@@H](O)[C@H](n4cnc5c(N)ncnc54)O[C@@H]3COP(=O)(S)O[C@H]3[C@@H](O)[C@H](n4ccc5c(=O)[nH]c(N)nc54)O[C@@H]3COP(=O)(S)O[C@H]3[C@@H](O)[C@H](n4ccc(N)nc4=O)O[C@@H]3COP(=O)(S)O[C@H]3[C@@H](O)[C@H](n4cnc5c(N)ncnc54)O[C@@H]3COP(=O)(S)O[C@H]3[C@@H](O)[C@H](n4ccc5c(=O)[nH]c(N)nc54)O[C@@H]3COP(=O)(S)O[C@H]3[C@@H](O)[C@H](n4ccc(=O)[nH]c4=O)O[C@@H]3COP(=O)(S)O[C@H]3[C@@H](O)[C@H](n4ccc(N)nc4=O)O[C@@H]3CO)[C@H]2O)c(=O)n1 (some centres undefined) | 33.4 |

Source: ChEMBL document CHEMBL1154352, “Toll-like receptor 7 selective synthetic oligoribonucleotide agonists: synthesis and structure-activity relationship studies” (J Med Chem, 2009)
